Reference: ChEMBL document CHEMBL4725241, “Discovery of BMS-986235/LAR-1219: A Potent Formyl Peptide Receptor 2 (FPR2) Selective Agonist for the Prevention of Heart Failure” (J Med Chem, 2020)

Experiments:
[1] = Half life in cynomolgus monkey at 3 mg/kg, po by LC-MS/MS analysis; type: ADME, organism-based, Macaca fascicularis; settings: in vivo
Method in brief: (§1)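 Male animals dosed orally with a suspension in 0.5% MC. Blood was taken into EDTA 2K capillaries and plasma was stored frozen. Plasma was mixed with methanol/acetonitrile (1:1) plus internal standard, centrifuged, and drug was measured by LC-MS/MS. AUC0-inf was obtained by the trapezoidal rule, extrapolated with kel from the terminal phase. t1/2 = ln2/kel.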

[2] = Cmax in BALB/cCrSlc mouse at 1 mg/kg, po by LC-MS/MS analysis; type: ADME, organism-based; parameters: route oral, dose 1 mg/kg; settings: in vivo; method in brief: as §1
[3] = Volume of distribution at steady state in Crl:CD1(ICR) mouse at 0.5 mg/kg, iv by LC-MS/MS analysis; type: ADME, organism-based; settings: in vivo, read-out: Vdss
Method in brief: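 Male animals received intravenous solution in DMSO/PEG400/saline (5/47.5/47.5). EDTA plasma was extracted with methanol/acetonitrile (1:1) plus internal standard and quantified by LC-MS/MS. AUC0-inf was calculated by the trapezoidal rule with terminal-phase kel extrapolation.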

[4] = Oral bioavailability in Beagle dog at 1 mg/kg by LC-MS/MS analysis; type: ADME, organism-based, Canis lupus familiaris; settings: in vivo
[5] = AUC (0 to infinity) in BALB/cCrSlc mouse at 1 mg/kg, po by LC-MS/MS analysis; type: ADME, organism-based; parameters: time infinity, route oral, dose 1 mg/kg; settings: in vivo; method in brief: as §1

Which half-life [1] does the source give for `COc1cc(F)c([C@@H]2CNC(=O)[C@H]2NC(=O)Nc2ccccc2)c(F)c1` [BMS-986235] here?
Its half-life is 5 h.

And the Cmax [2]?
The Cmax was 160 nM.

And the Vd [3]?
The Vd was 3.5 L/kg.

And the bioavailability [4]?
The bioavailability was 50%.

What about the AUC(0-inf) [5] of the same molecule?
Its AUC(0-inf) is 0.12 µM·h.
